# Source: ChEMBL document CHEMBL1938297, “Synthesis, radiofluorination and pharmacological evaluation of a fluoromethyl spirocyclic PET tracer for central σ1 receptors and comparison with fluoroalkyl homologs” (Bioorg Med Chem, 2012)
# Legend:
# [1] = test system: Mus musculus; assay: Biodistribution in CD1 mouse small intestine at 300 kBq, iv after 5 mins by gamma counting; assay type: ADME, organism-based; conditions: in vivo
# In short: (§1)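 Female CD-1 mice received the 18F tracer iv at 300 kBq in 0.9% NaCl containing 5% ethanol; 3–6 animals per time point (5, 30, 60, 120 min p.i.). Animals anaesthetized, blood and urine collected, killed by cervical luxation, organs dissected and weighed, counted in calibrated gamma counter. %ID/g = tissue counts / initial dose counts / tissue weight; mean with SD.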
# [2] = n-Octanol-phosphate-saline solution partition coefficient, log D of the compound at pH 7.2 by shake-flask method; assay type: physicochemical
# In short: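 Shake-flask distribution of the radioligand between n-octanol and aqueous buffer at pH 7.2, either phosphate buffer or phosphate-saline; n = 3.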
# [3] = test system: Mus musculus; assay: Biodistribution in CD1 mouse thymus at 300 kBq, iv after 5 mins by gamma counting; assay type: ADME, organism-based; conditions: in vivo; in short: as §1
# [4] = test system: Cerebellum; assay: Biodistribution in CD1 mouse cerebellum in brain saggital section at 24 MBq, iv at 45 mins by autoradiography; assay type: ADME, organism-based; conditions: in vivo, 0.75 h
# In short: (§2)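 Female CD-1 mouse given [18F]1 (24 MBq) i.v. and sacrificed at 45 min. Brain hemispheres frozen in isopentane (−35 °C), cut into 12 µm sagittal cryosections, thaw-mounted, air-dried and exposed to 18F-sensitive storage phosphor screens. Anterior olfactory bulb served as nontarget region for target-to-nontarget ratios.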
# [5] = test system: Heart; assay: Biodistribution in CD1 mouse heart at 300 kBq, iv after 30 mins by gamma counting; assay type: ADME, organism-based; conditions: in vivo, 0.5 h; in short: as §1
# [6] = test system: Lung; assay: Biodistribution in CD1 mouse lung at 300 kBq, iv after 5 mins by gamma counting; assay type: ADME, organism-based; conditions: in vivo; in short: as §1
# [7] = test system: Mus musculus; assay: Biodistribution in CD1 mouse small intestine at 300 kBq, iv after 120 mins by gamma counting; assay type: ADME, organism-based; conditions: in vivo, 2 h; in short: as §1
# [8] = test system: Mus musculus; assay: Biodistribution in CD1 mouse anterior olfactory bulb in brain saggital section at 24 MBq, iv at 45 mins by autoradiography; assay type: ADME, organism-based; conditions: in vivo, 0.75 h; in short: as §2
# [9] = Metabolic stability in CD1 mouse brain homogenate assessed as compound remaining at 191 MBq, iv after 60 mins by radio-HPLC/TLC analysis; assay type: ADME, organism-based; conditions: read-out: Stability
# In short: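 Female CD-1 mice were injected with the radiotracer via the tail vein and killed at 30 or 60 min p.i. Whole brains (n = 2 per time) were homogenised in 50 mM TRIS–HCl pH 7.4 at 4 °C and extracted twice with ice-cold acetonitrile. Concentrated extracts were analysed by radio-HPLC and radio-TLC to give % parent versus radiometabolites.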
# [10] = test system: Mus musculus; assay: Biodistribution in CD1 mouse adrenals at 300 kBq, iv after 5 mins by gamma counting; assay type: ADME, organism-based, Adrenal gland; conditions: in vivo
# In short: (§3)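 Female CD-1 mice received [18F]1 (300 kBq) i.v.; 3–6 animals per time point anesthetized at 5, 30, 60 or 120 min p.i., blood and urine collected, animals euthanized by cervical dislocation, organs dissected and weighed. Radioactivity counted in a calibrated gamma counter; % ID/g = tissue counts / initial dose counts / tissue weight; means with SD.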
# [11] = test system: Mus musculus; assay: Biodistribution in CD1 mouse adrenals at 300 kBq, iv after 120 mins by gamma counting; assay type: ADME, organism-based, Adrenal gland; conditions: in vivo, 2 h; in short: as §3
# [12] = test system: Mus musculus; assay: Biodistribution in CD1 mouse dorsolateral periaqueductal gray in brain saggital section at 24 MBq, iv at 45 mins by autoradiography; assay type: ADME, organism-based; conditions: in vivo, 0.75 h; in short: as §2
# [13] = test system: Spleen; assay: Biodistribution in CD1 mouse spleen at 300 kBq, iv after 120 mins by gamma counting; assay type: ADME, organism-based; conditions: in vivo, 2 h; in short: as §1
# [14] = Chemical stability of the compound in 0.01 M Tris-HCl at pH 7.4 assessed as compound remaining after 2 hrs by radio-HPLC/TLC analysis; assay type: physicochemical; conditions: read-out: Stability
# In short: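 Radiotracer incubated 120 min at 40 °C in 0.9% NaCl (pH 7.2), phosphate-saline (0.1 M sodium phosphate, 0.15 M NaCl, pH 7.2) or 0.01 M TRIS–HCl (pH 7.4 at 21 °C). Aliquots were taken at set times and analysed by radio-TLC on silica and by gradient radio-HPLC on RP-18 (MeCN/20 mM ammonium acetate, 254 nm), giving % unchanged tracer; n = 2.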
# [15] = test system: Blood; assay: Biodistribution in CD1 mouse blood at 300 kBq, iv after 120 mins by gamma counting; assay type: ADME, organism-based; conditions: in vivo, 2 h; in short: as §3
# [16] = test system: Stomach; assay: Biodistribution in CD1 mouse stomach at 300 kBq, iv after 5 mins by gamma counting; assay type: ADME, organism-based; conditions: in vivo; in short: as §1
# [17] = test system: Femur; assay: Biodistribution in CD1 mouse femur at 300 kBq, iv after 60 mins by gamma counting; assay type: ADME, organism-based; conditions: in vivo, 1 h; in short: as §3
# [18] = test system: Brain; assay: Biodistribution in CD1 mouse brain at 300 kBq, iv after 30 mins by gamma counting; assay type: ADME, organism-based; conditions: in vivo, 0.5 h; in short: as §3
# [19] = test system: Mus musculus; assay: Biodistribution in CD1 mouse eye at 300 kBq, iv after 120 mins by gamma counting; assay type: ADME, organism-based; conditions: in vivo, 2 h; in short: as §3
# [20] = test system: Muscle tissue; assay: Biodistribution in CD1 mouse muscle at 300 kBq, iv after 30 mins by gamma counting; assay type: ADME, organism-based; conditions: in vivo, 0.5 h; in short: as §1
# [21] = test system: Brain; assay: Biodistribution in CD1 mouse brain at 300 kBq, iv after 5 mins by gamma counting; assay type: ADME, organism-based; conditions: in vivo; in short: as §3
# [22] = test system: Mus musculus; assay: Biodistribution in CD1 mouse eye at 300 kBq, iv after 5 mins by gamma counting; assay type: ADME, organism-based; conditions: in vivo; in short: as §3
# [23] = test system: Pancreas; assay: Biodistribution in CD1 mouse pancreas at 300 kBq, iv after 30 mins by gamma counting; assay type: ADME, organism-based; conditions: in vivo, 0.5 h; in short: as §1
# [24] = test system: Urinary bladder; assay: Biodistribution in CD1 mouse bladder at 300 kBq, iv after 120 mins by gamma counting; assay type: ADME, organism-based; conditions: in vivo, 2 h; in short: as §3
# [25] = test system: Mus musculus; assay: Biodistribution in CD1 mouse adrenals at 300 kBq, iv after 60 mins by gamma counting; assay type: ADME, organism-based, Adrenal gland; conditions: in vivo, 1 h; in short: as §3
# [26] = test system: Mus musculus; assay: Biodistribution in CD1 mouse facial nucleus in brain saggital section at 24 MBq, iv at 45 mins by autoradiography; assay type: ADME, organism-based; conditions: in vivo, 0.75 h; in short: as §2
# [27] = test system: Brain; assay: Biodistribution in CD1 mouse brain at 300 kBq, iv after 60 mins by gamma counting; assay type: ADME, organism-based; conditions: in vivo, 1 h; in short: as §3
# [28] = test system: Mus musculus; assay: Biodistribution in CD1 mouse fat at 300 kBq, iv after 30 mins by gamma counting; assay type: ADME, organism-based, Adipose tissue; conditions: in vivo, 0.5 h; in short: as §3
# [29] = Biodistribution in CD1 mouse urine at 300 kBq, iv after 30 mins by gamma counting; assay type: ADME, organism-based; conditions: in vivo, 0.5 h
# In short: (§4)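 Female CD-1 mice received 300 kBq of the radiotracer i.v.; 3–6 animals per time point were anaesthetised at 5, 30, 60 or 120 min p.i. Blood and urine were collected, animals were killed by cervical dislocation, and organs were dissected and weighed. Activity was counted in a calibrated gamma counter and expressed as % injected dose per g wet tissue, mean with SD.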
# [30] = test system: Mus musculus; assay: Biodistribution in CD1 mouse gonads at 300 kBq, iv after 5 mins by gamma counting; assay type: ADME, organism-based, Gonad; conditions: in vivo; in short: as §3
# [31] = test system: Mus musculus; assay: Biodistribution in CD1 mouse large intestine at 300 kBq, iv after 30 mins by gamma counting; assay type: ADME, organism-based; conditions: in vivo, 0.5 h; in short: as §1
# [32] = test system: Lung; assay: Biodistribution in CD1 mouse lung at 300 kBq, iv after 120 mins by gamma counting; assay type: ADME, organism-based; conditions: in vivo, 2 h; in short: as §1
# [33] = test system: Brain; assay: Biodistribution in CD1 mouse brain at 300 kBq, iv after 120 mins by gamma counting; assay type: ADME, organism-based; conditions: in vivo, 2 h; in short: as §3
# [34] = test system: Muscle tissue; assay: Biodistribution in CD1 mouse muscle at 300 kBq, iv after 5 mins by gamma counting; assay type: ADME, organism-based; conditions: in vivo; in short: as §1
# [35] = Biodistribution in CD1 mouse urine at 300 kBq, iv after 120 mins by gamma counting; assay type: ADME, organism-based; conditions: in vivo, 2 h; in short: as §4
# [36] = test system: Mus musculus; assay: Biodistribution in CD1 mouse gonads at 300 kBq, iv after 120 mins by gamma counting; assay type: ADME, organism-based, Gonad; conditions: in vivo, 2 h; in short: as §3
smiles,measurement,setting,value
[18F]CC1OC2(CCN(Cc3ccccc3)CC2)c2ccccc21 (stereo unspecified),Drug uptake,[1],19.78 % ID/g
same,logD,[2],2.39
same,Drug uptake,[3],3.61 % ID/g
same,Drug uptake,[4],Active
same,Drug uptake,[5],4.57 % ID/g
same,Drug uptake,[6],18.01 % ID/g
same,Drug uptake,[7],25.9 % ID/g
same,Drug uptake,[8],Active
same,remaining at 1 h,[9],79%
same,Drug uptake,[10],13.29 % ID/g
same,Drug uptake,[11],6.6 % ID/g
same,Drug uptake,[12],Active
same,Drug uptake,[13],4.84 % ID/g
same,remaining at 2 h,[14],100%
same,Drug uptake,[15],0.15 % ID/g
same,Drug uptake,[16],2.62 % ID/g
same,Drug uptake,[17],1.75 % ID/g
same,Drug uptake,[18],4.56 % ID/g
same,Drug uptake,[19],1.53 % ID/g
same,Drug uptake,[20],1.67 % ID/g
same,Drug uptake,[21],7.15 % ID/g
same,Drug uptake,[22],1.89 % ID/g
same,Drug uptake,[23],16.03 % ID/g
same,Drug uptake,[24],5.58 % ID/g
same,Drug uptake,[25],7.48 % ID/g
same,Drug uptake,[26],Active
same,Drug uptake,[27],2.99 % ID/g
same,Drug uptake,[28],1.82 % ID/g
same,Drug uptake,[29],46.35 % ID/g
same,Drug uptake,[30],3.26 % ID/g
same,Drug uptake,[31],1.28 % ID/g
same,Drug uptake,[32],6.82 % ID/g
same,Drug uptake,[33],2.7 % ID/g
same,Drug uptake,[34],2.12 % ID/g
same,Drug uptake,[35],56.46 % ID/g
same,Drug uptake,[36],3.55 % ID/g
